Test results published in ChEMBL document CHEMBL4376900, “Structure-Activity Relationship of Antischistosomal Ozonide Carboxylic Acids” (J Med Chem, 2020).
Converted amounts (≈) assume the structure as drawn.

Assays:
[1] = Partition coefficient, logD of the compound at pH 7.4 by HPLC analysis; assay type: physicochemical; settings: octanol/water
[2] = Kinetic solubility in pH 6.5 phosphate buffer incubated for 30 mins by nephelometry; assay type: physicochemical; settings: read-out: Kinetic_solubility
Procedure, shortened: (§1)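 DMSO stocks (10 mg/mL) diluted into pH 6.5 phosphate buffer or 0.01 M HCl (about pH 2.0) at 1% final DMSO. After 30 min, a solubility range was determined by nephelometry.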

[3] = Kinetic solubility in pH 2.0 0.01M HCl buffer incubated for 30 mins by nephelometry; assay type: physicochemical; settings: read-out: Kinetic_solubility; procedure, shortened: as §1
Albumin = Albumin (Homo sapiens, UniProt P02768); test: Protein binding to human albumin by HPLC analysis; assay type: ADME; settings: isolated protein
Sequence of Albumin (P02768 whole entry): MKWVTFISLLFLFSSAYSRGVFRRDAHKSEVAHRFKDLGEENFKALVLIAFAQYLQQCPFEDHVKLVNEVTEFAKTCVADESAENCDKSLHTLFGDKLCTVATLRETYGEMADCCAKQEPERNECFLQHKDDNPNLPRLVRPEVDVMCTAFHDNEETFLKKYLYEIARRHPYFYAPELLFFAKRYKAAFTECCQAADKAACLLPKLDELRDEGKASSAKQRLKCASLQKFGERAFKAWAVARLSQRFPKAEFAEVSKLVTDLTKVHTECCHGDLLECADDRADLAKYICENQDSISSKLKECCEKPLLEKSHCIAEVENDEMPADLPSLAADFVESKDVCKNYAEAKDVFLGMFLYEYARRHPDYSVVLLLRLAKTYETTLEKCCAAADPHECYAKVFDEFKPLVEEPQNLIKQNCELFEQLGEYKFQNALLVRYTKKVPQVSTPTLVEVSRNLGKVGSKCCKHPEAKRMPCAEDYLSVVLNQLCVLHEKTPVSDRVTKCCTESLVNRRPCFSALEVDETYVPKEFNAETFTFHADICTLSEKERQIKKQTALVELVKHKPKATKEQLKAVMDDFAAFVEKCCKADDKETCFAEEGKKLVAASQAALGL
Procedure, shortened: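 Binding estimated chromatographically using a gradient HPLC method derived from the Valko approach.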

Schistosoma mansoni [4] = test: Antischistosomal activity against Schistosoma mansoni infected in NMRI mouse assessed as reduction in total adult worm burden at 400 mg/kg, po administered as single dose starting on day 49 post-infection and measured at 28 days post treatment relative to control; assay type: functional; design: scale not given: the % may be the effect or the level left
[5] = Intrinsic clearance in human liver microsomes in presence of NADPH-regenerating system incubated over 60 mins; assay type: ADME, Microsome; settings: read-out: CLH
Procedure, shortened: (§2)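 Compounds incubated at 37 °C with liver microsomes at 0.4 mg/mL protein. Reaction started by adding an NADPH-regenerating system and quenched with acetonitrile containing diazepam internal standard at several time points over 60 min. No-NADPH controls were quenched at 2, 30 and 60 min.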

[6] = Intrinsic clearance in mouse liver microsomes in presence of NADPH-regenerating system incubated over 60 mins; assay type: ADME, Microsome; settings: read-out: CLH; procedure, shortened: as §2
Schistosoma mansoni [7] = test: Antischistosomal activity against Schistosoma mansoni infected in mouse assessed as reduction in juvenile worm burden at 200 mg/kg, po administered as single dose relative to control; assay type: functional; design: scale not given: the % may be the effect or the level left
Procedure, shortened: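 Female NMRI mice, 4 weeks old, infected subcutaneously with about 100 S. mansoni cercariae. Juvenile-stage treatment was a single oral dose on day 21 post-infection in 7% v/v Tween 80 / 3% v/v ethanol (10 mL/kg). Untreated infected mice (n = 8) served as controls. Necropsy by CO2 21 days post-treatment, with worms picked, sexed and counted.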

HFF = test: Cytotoxicity in HFF assessed as reduction in cell viability up to 50 uM incubated for 24 hrs by Alamar blue sye based assay; settings: human
Procedure, shortened: (§3)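 Cells maintained in D10 medium were grown to confluence, then exposed to increasing compound concentrations (0–100 μM) for 24 h. Alamar blue (10 mM) was then added for 4 h, and viability was read as fluorescence.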

U2OS = test: Cytotoxicity in human U2OS assessed as reduction in cell viability up to 50 uM incubated for 24 hrs by Alamar blue sye based assay; procedure, shortened: as §3
HEK-293T = test: Cytotoxicity in human HEK293T assessed as reduction in cell viability up to 50 uM incubated for 24 hrs by Alamar blue sye based assay; procedure, shortened: as §3
[8] = Cytotoxicity in human HC04 assessed as reduction in cell viability up to 50 uM incubated for 24 hrs by Alamar blue sye based assay; procedure, shortened: as §3
Schistosoma mansoni [9] = test: Antischistosomal activity against Schistosoma mansoni infected in mouse assessed as reduction in adult worm burden at 400 mg/kg, po administered as single dose relative to control; assay type: functional; design: scale not given: the % may be the effect or the level left
Schistosoma japonicum [10] = test: Antischistosomal activity against Schistosoma japonicum infected in mouse assessed as reduction in adult worm burden at 400 mg/kg, po administered as single dose relative to control; assay type: functional; design: scale not given: the % may be the effect or the level left
Schistosoma haematobium = test: Antischistosomal activity against Schistosoma haematobium infected in mouse assessed as reduction in adult worm burden at 400 mg/kg, po administered as single dose relative to control; assay type: functional; design: scale not given: the % may be the effect or the level left
Schistosoma mansoni [11] = test: Antischistosomal activity against Schistosoma mansoni; assay type: functional, organism-based
Schistosoma japonicum [12] = test: Antischistosomal activity against Schistosoma japonicum; assay type: functional, organism-based

SMILES	logD [1]	solubility kinetic at 0.5 h [2]	solubility kinetic at 0.5 h [3]	PPB (Albumin)	Activity (Schistosoma mansoni [4])	microsomal CLint [5]	microsomal CLint [6]	Activity (Schistosoma mansoni [7])	Activity (HFF)	Activity (U2OS)	Activity (HEK-293T)	Activity [8]	Activity (Schistosoma mansoni [9])	Activity (Schistosoma japonicum [10])	Activity (Schistosoma haematobium)	IC50 (Schistosoma mansoni [11])	IC50 (Schistosoma japonicum [12])
O=C(O)COc1ccc([C@H]2CC[C@]3(CC2)OOC2(O3)C3CC4CC2CC(C3)C4=O)cc1 (some centres not stated)	1.9	< 1.6 µg/mL	50 to 100 µg/mL (≈ 117 to 233 µM)	97.8%	24%												
O=C(O)CCCCOc1ccc([C@H]2CC[C@]3(CC2)OOC2(O3)C3CC4CC(C3)CC2C4)cc1 (some centres not stated)	4	< 1.6 µg/mL	< 1.6 µg/mL	> 99.5%	51%	< 7 µL/min/mg	13 µL/min/mg										
CS(=O)(=O)O.NC1C2CC3CC1CC(C2)C31OO[C@]2(CC[C@@H](c3ccc(OCC(=O)O)cc3)CC2)O1 (some centres not stated)	1.4	6.3 to 12.5 µg/mL	< 1.6 µg/mL	94.2%	30%	13 µL/min/mg	8 µL/min/mg										
CCOC(=O)COc1ccc([C@H]2CC[C@]3(CC2)OOC2(O3)C3CC4CC(C3)CC2C4)cc1 (some centres not stated)	> 5.3	< 1.6 µg/mL	< 0.78 µg/mL	98.9%	60%												
O=C(O)c1ccc([C@H]2CC[C@]3(CC2)OOC2(O3)C3CC4CC(C3)CC2C4)cc1 (some centres not stated)	3	< 3.1 µg/mL	< 1.6 µg/mL	98.8%				100%									
O=C(O)COc1ccc([C@H]2CC[C@]3(CC2)OOC2(O3)C3CC4CC(C3)CC2C4)cc1Cl (some centres not stated)	3.2	< 3.1 µg/mL	3.1 to 6.3 µg/mL (≈ 6.91 to 14 µM)	> 99.5%	84%	< 7 µL/min/mg	8 µL/min/mg		Non-Toxic	Non-Toxic	Non-Toxic	Non-Toxic					
O=C(O)c1cc([C@H]2CC[C@]3(CC2)OOC2(O3)C3CC4CC(C3)CC2C4)ccc1O (some centres not stated)	3	< 1.6 µg/mL	> 100 µg/mL		36%	108 µL/min/mg	20 µL/min/mg										
CS(=O)(=O)O.O=C(O)CNCc1ccc([C@H]2CC[C@]3(CC2)OOC2(O3)C3CC4CC(C3)CC2C4)cc1 (some centres not stated)	3.3	< 12.5 µg/mL	< 6.3 µg/mL	97.6%	90%	< 7 µL/min/mg	10 µL/min/mg		Non-Toxic	Non-Toxic	Non-Toxic	Non-Toxic					
CS(=O)(=O)O.CS(=O)(=O)O.O=C(O)CNCc1ccc([C@H]2CC[C@]3(CC2)OOC2(O3)C3CC4CC2CC(C3)N4)cc1 (some centres not stated)	1.6	> 100 µg/mL	50 to 100 µg/mL		41%	< 7 µL/min/mg	< 7 µL/min/mg										
CC(=O)NC1C2CC3CC1CC(C2)C31OO[C@]2(CC[C@@H](c3ccc(OCC(=O)O)cc3)CC2)O1 (some centres not stated)	1.8	3.1 to 6.3 µg/mL (≈ 6.57 to 13.4 µM)	12.5 to 25 µg/mL (≈ 26.5 to 53 µM)	98.2%	0%	10 µL/min/mg	< 7 µL/min/mg										
O=C(O)CN1CCC(Oc2ccc([C@H]3CC[C@]4(CC3)OOC3(O4)C4CC5CC(C4)CC3C5)cc2)CC1 (some centres not stated)					75%	< 7 µL/min/mg	< 7 µL/min/mg		Non-Toxic	Non-Toxic	Non-Toxic	Non-Toxic					
O=C([O-])C1CCN(CCOc2ccc([C@H]3CC[C@]4(CC3)OOC3(O4)C4CC5CC(C4)CC3C5)cc2)CC1.[Na+] (some centres not stated)	3.8	3.1 to 6.3 µg/mL	< 1.6 µg/mL	98%	0%	< 7 µL/min/mg	9 µL/min/mg										
CC(C)(Oc1ccc([C@H]2CC[C@]3(CC2)OOC2(O3)C3CC4CC(C3)CC2C4)cc1)C(=O)O (some centres not stated)	3.1	< 1.6 µg/mL	3.1 to 6.3 µg/mL (≈ 7 to 14.2 µM)	> 99.5%	48%	< 7 µL/min/mg	7 µL/min/mg										
CS(=O)(=O)NC(=O)COc1ccc([C@H]2CC[C@]3(CC2)OOC2(O3)C3CC4CC(C3)CC2C4)cc1 (some centres not stated)	3	< 1.6 µg/mL	6.3 to 12.5 µg/mL (≈ 12.8 to 25.4 µM)		53%	< 7 µL/min/mg	12 µL/min/mg										
O=C(O)CCCOc1ccc([C@H]2CC[C@]3(CC2)OOC2(O3)C3CC4CC(C3)CC2C4)cc1 (some centres not stated)	3.6	< 3.1 µg/mL	< 1.6 µg/mL	> 99.5%	55%	< 7 µL/min/mg	8 µL/min/mg										
O=C(O)COc1ccc([C@H]2CC[C@]3(CC2)OOC2(O3)C3CC4CC(C3)CC2C4)cc1C(=O)O (some centres not stated)	1.9	< 3.1 µg/mL	> 100 µg/mL	99.1%	0%	< 7 µL/min/mg	8 µL/min/mg										
O=C(O)COc1ccc([C@H]2CC[C@]3(CC2)OOC2(O3)C3CC4CC2CC(C3)C4O)cc1 (some centres not stated)	1.7	< 1.6 µg/mL	25 to 50 µg/mL (≈ 58.1 to 116 µM)	98.5%	14%	< 7 µL/min/mg	< 7 µL/min/mg										
O=C(O)c1cccc([C@H]2CC[C@]3(CC2)OOC2(O3)C3CC4CC(C3)CC2C4)c1 (some centres not stated)	3	< 1.6 µg/mL	< 1.6 µg/mL	98.9%	63%	12 µL/min/mg	30 µL/min/mg										
O=C(O)CNC(=O)COc1ccc([C@H]2CC[C@]3(CC2)OOC2(O3)C3CC4CC(C3)CC2C4)cc1 (some centres not stated)	3	12.5 to 25 µg/mL (≈ 26.5 to 53 µM)	< 3.1 µg/mL	98.5%	76%	< 7 µL/min/mg			Non-Toxic	Non-Toxic	Non-Toxic	Non-Toxic					
O=C(O)COc1c(Cl)cc([C@H]2CC[C@]3(CC2)OOC2(O3)C3CC4CC(C3)CC2C4)cc1Cl (some centres not stated)	3.3	< 3.1 µg/mL	3.1 to 6.3 µg/mL (≈ 6.41 to 13 µM)		32%												
O=C(O)COc1ccc([C@H]2CC[C@]3(CC2)OOC2(O3)C3CC4CC(C3)CC2C4)cc1 (some centres not stated)	2.9	< 1.6 µg/mL	6.3 to 12.5 µg/mL (≈ 15.2 to 30.2 µM)					84%					80%	69%	86%	44 µM	39 µM
CS(=O)(=O)O.O=C(O)COc1ccc([C@H]2CC[C@]3(CC2)OOC2(O3)C3CC4CC2CC(C3)N4)cc1 (some centres not stated)	1.3	3.1 to 6.3 µg/mL	< 1.6 µg/mL		29%	35 µL/min/mg	27 µL/min/mg										
CS(=O)(=O)O.O=C(O)C1CN(Cc2ccc([C@H]3CC[C@]4(CC3)OOC3(O4)C4CC5CC(C4)CC3C5)cc2)C1 (some centres not stated)		6.3 to 12.5 µg/mL	< 1.6 µg/mL		43%	7 µL/min/mg	10 µL/min/mg										
O=C(O)COc1ccc([C@H]2CC[C@]3(CC2)OOC2(O3)C3CC4CC2CC(C3)C4(F)F)cc1 (some centres not stated)	2.9	< 1.6 µg/mL	12.5 to 25 µg/mL (≈ 27.7 to 55.5 µM)	99.4%	57%	23 µL/min/mg	130 µL/min/mg										
C[C@H]1[C@@H](O)O[C@@H]2O[C@@]3(C)CC[C@H]4[C@H](C)CC[C@@H]1[C@@]24OO3 [ARTENIMOL]					66%												
